Data set [1] relates to Mus musculus. As to the kind of experiment: Antidepressant activity in C57BL/6J mouse assessed as number of events at […] mg/kg, ip measured over 6 mins by tail suspension test (reference value: 1325.1 +/- 77.8 to 1773.4 +/- 109.9). The format is functional.
In data set [2] the test system is Mus musculus. Description: Antidepressant activity in C57BL/6J mouse assessed as number of events at […], ip measured over 6 mins by tail suspension test (reference value: 1325.1 +/- 77.8 to 1773.4 +/- 109.9). The format is functional.
Data set [3] deals with Mus musculus. As to the kind of experiment: Antidepressant activity in C57BL/6J mouse assessed as number of events at 5 mg/kg, ip measured over 6 mins by tail suspension test (reference value: 1325.1 +/- 77.8 to 1773.4 +/- 109.9). The class given is functional.
For data set [4], the system named is Mus musculus. As to the kind of experiment: Antidepressant activity in C57BL/6J mouse assessed as immobility time at 0.625 mg/kg, ip measured over 6 mins by tail suspension test (reference value: 160.7 +/- 12 to 170.6 +/- 9 sec). The class given is functional.
The subject of data set [5] is Mus musculus. Description: Antidepressant activity in C57BL/6J mouse assessed as immobility time at […], ip measured over 6 mins by tail suspension test (reference value: 160.7 +/- 12 to 170.6 +/- 9 sec). The format is functional.
For data set [6], the system named is Mus musculus. As to the kind of experiment: Antidepressant activity in C57BL/6J mouse assessed as immobility time at 5 mg/kg, ip measured over 6 mins by tail suspension test (reference value: 160.7 +/- 12 to 170.6 +/- 9 sec). The class given is functional.
For data set [7], the system named is Mus musculus. Description: Antidepressant activity in ip dosed albino Swiss mouse assessed as decrease in immobility time at MED by forced swim test. The format is functional.
Data set [8] has as its system Mus musculus. Description: Toxicity in ip dosed albino Swiss mouse assessed as effect on spontaneous locomotory activity at MED measured over 2 to 6 mins. The format is organism-based. The following applies: in vivo. The method in brief:
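Male Albino Swiss mice (22–28 g) received drug i.p. 60 min before testing, in 1% aqueous Tween 80 or distilled water. Each mouse was habituated alone in a plastic cage for 30 min, then ambulation was counted from 2 to 6 min. Groups of 6–10 animals, each used once.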

A further data set addresses D(2) dopamine receptor (Homo sapiens, UniProt P14416). Description: Displacement of [3H]-Raclopride from human D2L receptor expressed in HEK293 cells after 1 hr. The format is cell-based. The method in brief: (§1)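 Membranes from stably transfected HEK293 cells were homogenized in assay buffer and spun twice at 35,000 g with a 15-min 37 °C step between. Binding ran 1 h at 37 °C and was stopped by rapid filtration, then filter radioactivity was counted. 5-HT6 buffer: 50 mM Tris-HCl, 0.5 mM EDTA, 4 mM MgCl2, with methiothepine for nonspecific binding. D2L buffer: Tris-HCl, EDTA, MgCl2, 120 mM NaCl, KCl, CaCl2, ascorbate, with (+)butaclamol for nonspecific binding. Triplicate, 7–8 concentrations (10^-11–10^-4 M).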
(In general: Loss of bound radioactivity is the signal in a displacement assay; it reports binding, not function.)

Data set [9] concerns the target 5-hydroxytryptamine receptor 6 (Homo sapiens, UniProt P50406). Description: Displacement of [3H]-LSD from human 5-HT6 receptor expressed in HEK293 cells after 1 hr. The class given is cell-based. A digest of the protocol:
as §1

Data set [10] has as its target 5-hydroxytryptamine receptor 2A (Homo sapiens, UniProt P28223). Description: Displacement of [3H]-Ketanserin from human 5-HT2A receptor expressed in HEK293 cells after 1 hr. The format is cell-based.
The target of data set [11] is T1, 5-hydroxytryptamine receptor 7 (Homo sapiens, UniProt P34969). Description: Antagonist activity at human 5-HT7B receptor expressed in CHO cells assessed as inhibition of 5-CT induced cAMP production at 10^-7 M after 30 mins by TR-FRET assay. The class given is functional, cell-based. On the technique in general: Changes in cAMP serve as a functional read-out for many G protein-coupled receptors.

The target of data set [12] is T1, 5-hydroxytryptamine receptor 7. As to the kind of experiment: Antagonist activity at human 5-HT7B receptor expressed in […] cells assessed as inhibition of 5-CT induced cAMP production at 10^-6 M after 30 mins by TR-FRET assay. The format is functional, cell-based.
Data set [13] has the same target. As to the kind of experiment: Displacement of [3H]-5-CT from human 5-HT7B receptor expressed in HEK293 cells after 1 hr. The format is cell-based. The method in brief: (§2)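 Competition binding on membranes from HEK293 cells stably expressing human 5-HT7b or 5-HT1A. Incubation 1 h, at 37 °C for 5-HT7b and at room temperature for 5-HT1A. Non-specific binding defined with 10 µM 5-HT.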

For data set [14], the target named is T2, 5-hydroxytryptamine receptor 1A (Homo sapiens, UniProt P08908).
T2 sequence (P08908 whole entry): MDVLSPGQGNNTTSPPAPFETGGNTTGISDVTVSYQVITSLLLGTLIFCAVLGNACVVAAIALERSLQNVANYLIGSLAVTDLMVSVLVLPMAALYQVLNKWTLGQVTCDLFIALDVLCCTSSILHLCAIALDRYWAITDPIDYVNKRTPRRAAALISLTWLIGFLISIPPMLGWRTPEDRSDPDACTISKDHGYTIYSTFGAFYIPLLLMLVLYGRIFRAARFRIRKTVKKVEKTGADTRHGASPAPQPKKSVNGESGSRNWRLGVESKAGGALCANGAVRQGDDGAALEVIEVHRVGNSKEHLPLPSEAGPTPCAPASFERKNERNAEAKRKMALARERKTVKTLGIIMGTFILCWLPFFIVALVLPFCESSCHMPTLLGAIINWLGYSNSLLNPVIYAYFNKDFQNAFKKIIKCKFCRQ
Description: Displacement of [3H]-8-OH-DPAT from human 5-HT1A receptor expressed in HEK293 cells after 1 hr. The format is cell-based. The method in brief:
as §2

The subject of data set [15] is Mus musculus. As to the kind of experiment: Antidepressant activity in ip dosed C57BL/6J mouse assessed as reduction in immobility time of mouse by tail suspension test. The format is functional. To be noted: read-out: MED.
In data set [16] the test system is Mus musculus. Description: Anxiolytic activity in ip dosed albino Swiss mouse assessed as increase in number of shocks accepted measured over 1 min, 15 secs by four plates test. To be noted: read-out: MED. The class given is functional. A digest of the protocol:
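Male Albino Swiss mice, ip injection 60 min before test. Four-plate cage; after 15 s of habituation, each plate-to-plate crossing during a 1-min session is punished with a 0.8 mA, 0.5 s foot shock, followed by a 3-s shock-free interval. Number of shocks accepted is counted.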

Data set [17] relates to Mus musculus. As to the kind of experiment: Toxicity in ip dosed C57BL/6J mouse assessed as effect on spontaneous locomotory activity at MED measured over 6 mins. The format is organism-based. To be noted: in vivo, 0.1 h. A digest of the protocol: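 Mice habituated 30 min in individual cages, then ambulation counted over a period matching each behavioural test: 6 min for the tail suspension test and 1 min 15 s for the four-plate test. Compounds given ip at the active doses.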

Data set [18] deals with Mus musculus. Description: Toxicity in ip dosed C57BL/6J mouse assessed as effect on spontaneous locomotory activity at MED measured over 1 min 15 secs. The format is organism-based. To be noted: in vivo.
Data set [19] relates to Mus musculus. As to the kind of experiment: Antidepressant activity in C57BL/6J mouse assessed as average force at 0.625 mg/kg, ip measured over 6 mins by tail suspension test (reference value: 0.281 +/- 0.018 to 0.359 +/- 0.027 N). The format is functional.
The subject of data set [20] is Mus musculus. As to the kind of experiment: Antidepressant activity in C57BL/6J mouse assessed as average force at […] mg/kg, ip measured over 6 mins by tail suspension test (reference value: 0.281 +/- 0.018 to 0.359 +/- 0.027 N). The format is functional.
For data set [21], the system named is Mus musculus. Description: Antidepressant activity in C57BL/6J mouse assessed as average force at […], ip measured over 6 mins by tail suspension test (reference value: 0.281 +/- 0.018 to 0.359 +/- 0.027 N). The class given is functional.
Data set [22] deals with Adrenergic receptor alpha-1 (Rattus norvegicus). As to the kind of experiment: Displacement of [3H]-prazosin from rat alpha1 adrenoceptor in rat cerebral cortex after 1 hr.

Each structure is given as a SMILES string.

Data on one molecule can be found in ChEMBL document CHEMBL3758131, “Towards new 5-HT7 antagonists among arylsulfonamide derivatives of (aryloxy)ethyl-alkyl amines: Multiobjective based design, synthesis, and antidepressant and anxiolytic properties” (Eur J Med Chem, 2016).

T1 sequence (P34969 whole entry): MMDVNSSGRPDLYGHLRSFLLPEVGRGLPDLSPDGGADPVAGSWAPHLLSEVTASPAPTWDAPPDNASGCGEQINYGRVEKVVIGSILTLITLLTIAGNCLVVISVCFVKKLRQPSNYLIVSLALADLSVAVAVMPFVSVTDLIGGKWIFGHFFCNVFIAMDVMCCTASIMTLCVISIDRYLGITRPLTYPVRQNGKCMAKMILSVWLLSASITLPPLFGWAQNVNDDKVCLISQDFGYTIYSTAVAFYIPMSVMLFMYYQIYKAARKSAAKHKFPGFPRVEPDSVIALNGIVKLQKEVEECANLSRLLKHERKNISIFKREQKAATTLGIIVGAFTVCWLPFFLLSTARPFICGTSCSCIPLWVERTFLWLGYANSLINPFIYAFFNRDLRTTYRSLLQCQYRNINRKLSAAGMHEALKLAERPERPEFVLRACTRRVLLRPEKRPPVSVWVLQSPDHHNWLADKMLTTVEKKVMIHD
Chain of 5-hydroxytryptamine receptor 6 (P50406 whole entry): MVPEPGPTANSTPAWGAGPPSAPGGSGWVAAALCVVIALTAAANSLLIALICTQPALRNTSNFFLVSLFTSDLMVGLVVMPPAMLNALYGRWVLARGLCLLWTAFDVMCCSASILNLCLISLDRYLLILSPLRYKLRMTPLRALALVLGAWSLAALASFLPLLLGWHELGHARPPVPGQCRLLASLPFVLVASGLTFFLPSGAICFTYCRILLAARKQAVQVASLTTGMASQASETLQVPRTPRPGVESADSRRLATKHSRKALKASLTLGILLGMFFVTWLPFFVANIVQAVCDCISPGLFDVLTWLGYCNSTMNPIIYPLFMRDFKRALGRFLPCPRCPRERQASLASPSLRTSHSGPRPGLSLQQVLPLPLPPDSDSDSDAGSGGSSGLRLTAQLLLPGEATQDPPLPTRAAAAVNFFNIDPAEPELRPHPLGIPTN
Chain of D(2) dopamine receptor (P14416 whole entry): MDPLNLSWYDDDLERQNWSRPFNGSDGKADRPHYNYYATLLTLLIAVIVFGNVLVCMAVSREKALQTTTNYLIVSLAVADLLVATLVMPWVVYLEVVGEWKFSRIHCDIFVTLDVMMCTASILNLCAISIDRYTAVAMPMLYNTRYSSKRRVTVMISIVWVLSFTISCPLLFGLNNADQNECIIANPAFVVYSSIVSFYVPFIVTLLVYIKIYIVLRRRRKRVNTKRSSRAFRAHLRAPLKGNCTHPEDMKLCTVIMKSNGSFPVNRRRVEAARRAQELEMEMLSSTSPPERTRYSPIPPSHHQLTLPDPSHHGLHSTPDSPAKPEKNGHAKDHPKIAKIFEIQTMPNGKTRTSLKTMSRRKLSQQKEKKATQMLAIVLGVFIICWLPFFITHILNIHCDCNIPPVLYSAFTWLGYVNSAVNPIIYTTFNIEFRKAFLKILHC
Chain of 5-hydroxytryptamine receptor 2A (P28223 whole entry): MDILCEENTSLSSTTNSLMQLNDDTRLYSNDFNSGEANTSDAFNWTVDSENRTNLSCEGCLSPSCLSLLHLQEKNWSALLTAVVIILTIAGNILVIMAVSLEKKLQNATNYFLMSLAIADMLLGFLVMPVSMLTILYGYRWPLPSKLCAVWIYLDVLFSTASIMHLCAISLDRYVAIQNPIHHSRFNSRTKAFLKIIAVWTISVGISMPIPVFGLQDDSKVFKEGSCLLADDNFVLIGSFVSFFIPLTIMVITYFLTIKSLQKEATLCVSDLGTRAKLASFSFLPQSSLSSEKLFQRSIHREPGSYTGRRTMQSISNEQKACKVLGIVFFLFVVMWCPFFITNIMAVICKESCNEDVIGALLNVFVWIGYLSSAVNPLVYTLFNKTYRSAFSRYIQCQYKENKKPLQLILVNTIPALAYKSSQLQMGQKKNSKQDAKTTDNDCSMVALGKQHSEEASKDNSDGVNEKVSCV

Consider `O=S(=O)(NC1CCN(CCOc2ccccc2C2CCCC2)CC1)c1cccc(F)c1`, for which the Activity in the data set on Mus musculus [1] was 1595.4; in the data set on Mus musculus [2], 1400.7; in the data set with Mus musculus [3] it was 1682; with Mus musculus [8] it was “Non-toxic”; in the data set on Mus musculus [17], “Non-toxic”; with Mus musculus [18], “Non-toxic”. Moreover, the Activity with Mus musculus [19] amounted to 0.18 N; with Mus musculus [20], 0.29 N; in the data set on Mus musculus [21], 0.641 N. In addition, the Time in the data set with Mus musculus [4] is recorded as 234.4 s; in the data set with Mus musculus [5] it was 103.5 s; with Mus musculus [6], 142.8 s. In the data set on Mus musculus [7], the “inhibition (INH)” value turned out to be 18%. Further, the Ki (commonly the equilibrium dissociation constant of an inhibitor or competing ligand from its target) at D(2) dopamine receptor turned out to be 322 nM; in data set [9] it was 281 nM; in data set [10], 303 nM; in [13] it was 19 nM; in data set [14], 545 nM; in data set [22], 1525 nM. Moreover, the inhibition (usually the percentage by which the read-out fell short of the control) in data set [11] stood at 61%; in [12], 90%. Moreover, the minimal effective dose with Mus musculus [15] worked out at 2.5 mg/kg; in the data set with Mus musculus [16], 1.25 mg/kg.
